# Screens from PubChem.
# Rows were chosen to be rich in hits. Some 2.9% of all compounds tested hit in one or more screens of this group.
# mABHD4 FP: ABHD4 inhibitors, primary screen, biochemical, fluorescence polarization, mouse | inhibition, % at 8.92 µM | (Lyso)-N-acylphosphatidylethanolamine lipase (Mus musculus), Q8VD66 | AID 720543, 2013 | purified mABHD4, FP-Rh probe fluorescence polarization | 370,000 tested, 0.54% active;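 active = inhibition exceeding the mean over every tested compound plus 3 SD, cut at about 30% in these data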;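 note: 0% = plate median of compound wells and 100% = S159A mutant with DMSO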
#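 Doses – 8.92 µM, single dose · Material – wild-type mouse ABHD4 protein · Replication – single well per compound (singlicate) · Measure – percent inhibition of probe binding, normalized to plate controls · Schedule – 45 min compound pre-incubation plus 60 min probe step, 25 °C · Detection – fluorescence polarization with parallel and perpendicular emission, 525/598 nm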
# PAD4 inh: human PAD4 inhibitors, primary screen, biochemical, fluorescence polarization, 1536-well format; Protein-arginine deiminase type-4 (Homo sapiens), Q9UM07; recombinant PAD4, RCA probe fluorescence polarization; inhibition, % at 6.36 µM; 330,000 tested, 0.41% active; AID 485272, 2010;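 active = percent inhibition above a cutoff equal to the mean of all tested compounds plus 3 SD, cut at about 15% in these data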;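 note: 0% = PAD4 with RCA probe and DMSO and 100% = probe without PAD4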
# PRMT1 FP inh: PRMT1 methyltransferase inhibitors, primary screen, biochemical, fluorescence polarization; AID 652257, 2013; recombinant PRMT1, activity-based probe fluorescence polarization; 370,000 tested, 1.3% active; inhibition, % at 2.79 µM;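 active = inhibition above about 21% made by adding two undisclosed values, limit read from the data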
# HTRA1 inh: HTRA1 serine protease inhibitors, primary screen, biochemical, fluorescence polarization, HTS; inhibition, % at 5.96 µM; recombinant HTRA1, FP-rhodamine activity-based probe; AID 504803, 2011; 340,000 tested, 0.5% active; Q92743; in the data active = inhibition above about 36%;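 note: 0% = enzyme with DMSO and 100% = wells lacking enzyme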
# Target sequence (Q92743 whole entry, looked up): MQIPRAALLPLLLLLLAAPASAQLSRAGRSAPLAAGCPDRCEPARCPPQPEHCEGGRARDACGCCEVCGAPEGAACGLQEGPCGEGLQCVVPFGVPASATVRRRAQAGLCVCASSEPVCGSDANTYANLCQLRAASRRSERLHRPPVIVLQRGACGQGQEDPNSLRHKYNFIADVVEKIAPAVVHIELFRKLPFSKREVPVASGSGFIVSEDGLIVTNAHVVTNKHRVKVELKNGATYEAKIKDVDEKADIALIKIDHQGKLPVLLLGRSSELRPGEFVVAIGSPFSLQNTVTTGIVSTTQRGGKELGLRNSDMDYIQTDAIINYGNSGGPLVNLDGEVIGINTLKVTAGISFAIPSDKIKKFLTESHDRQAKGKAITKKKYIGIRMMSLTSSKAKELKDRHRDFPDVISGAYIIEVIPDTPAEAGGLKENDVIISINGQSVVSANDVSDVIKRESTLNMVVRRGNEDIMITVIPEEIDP
# TCR CD3 inh: inhibitors of human TCR-CD3 interaction, primary screen, biochemical, fluorescence, TAMRA-labeled TCR probe | inhibition, % at 9.4 µM | 360,000 tested, 0.37% active | AID 651800, 2012; in the data active = inhibition above about 19%;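 note: recombinant mutant TCR 2C K166C tagged with TAMRA read by polarization; 0% = receptor in buffer alone and 100% = receptor with positive control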
# SIAE primary: human SIAE inhibitors, primary screen, biochemical, fluorescence polarization, FP-Rh probe, 1536-well HTS. SIAE FP-Rh probe binding. inhibition, % at 9.66 µM. 370,000 tested, 0.69% active. AID 1053197, 2014;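 active = inhibition above a cutoff: mean of compounds within the control limits plus 3 SD of those, cut at about 17% in these data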;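 note: 0% = plate median of compound wells and 100% = probe without SIAE protein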
# PRMT1 inh conf: PRMT1 methyltransferase inhibitors, confirmation, biochemical, fluorescence polarization, triplicate; shares compounds with PRMT1 FP inh; recombinant His-PRMT1, activity-based probe fluorescence polarization; inhibition, % at 2.79 µM; 3,300 tested, 42% active; AID 687036, 2013;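 active = mean inhibition across replicates above the hit cutoff derived for the earlier primary screen, cut at about 22% in these data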
# * marks the source's active call; other numbers are inactive results; · = no result shown.
SMILES,mABHD4 FP,PAD4 inh,PRMT1 FP inh,HTRA1 inh,TCR CD3 inh,SIAE primary,PRMT1 inh conf
COc1ccc(N2CCN(C(=O)c3cc(N4C(=O)C5C6CCC(C6)C5C4=O)ccc3Cl)CC2)cc1 (stereo not given),-4.3,-1.6,36.2*,3.7,-2.4,-2.7,-1.5
COc1ccc(OC)c(C(=O)CSc2nnc(SCc3cccc4ccccc34)s2)c1,2.0,·,-1.8,·,·,-1.6,·
O=C(CSc1nc2ccccc2o1)N/N=C/c1ccccc1,7.1,-4.1,4.0,16.4,3.5,5.5,·
COc1c(O)cccc1[C@H](O)C1CCN(CCc2ccc(F)cc2)CC1,2.7,-0.7,28.8*,1.4,-1.5,2.8,1.7
CCC(NC(=O)C1CCCN(c2ncccn2)C1)c1ccccc1 (stereo not given),-5.1,·,-0.7,·,·,-5.1,·
Cc1ccc(N2C(=O)CC(Sc3nc4ccccc4o3)C2=O)cc1Cl (stereo not given),-10.8,-8.2,50.0*,-35.8,7.7,-8.3,36.5*
C[C@H]1Cn2nncc2Cn2c3ccccc3c(=O)n21,4.8,·,2.9,·,·,0.4,·
CC[n+]1c(C)sc2cc(C)ccc21,-3.9,13.7,73.5*,2.4,-0.5,7.7,15.9
Oc1ccc(Cc2ccccc2)c2cccnc12,18.8,·,1.3,·,1.1,10.3,·
Cc1ccc(NC(=O)C2CCN(C(=O)c3ccccc3C)CC2)cc1,8.0,-4.0,1.7,5.5,-4.6,1.5,·
CC1CC(C)CN(C(=O)C2CCN(c3cncnc3)CC2)C1 (stereo not given),2.7,·,0.0,·,·,7.8,·
Nc1c(C(=O)c2ccccc2)sc2nsc(SCCN3CCCC3)c12,8.6,6.3,26.8*,0.3,0.2,1.8,12.1
O=C(NC1=N[C@@]2(C=C3CCCCC3n3c(=O)n(-c4ccccc4)c(=O)n32)[C@H](Cc2ccccc2)N1Cc1ccccc1)c1ccccc1 (stereo not given in full),19.7,·,1.4,·,·,8.8,·
CCn1c(COc2ccccc2)nnc1SCC(=O)Nc1ccc(Oc2ccccc2)cc1,-5.4,·,0.2,·,·,-6.5,·
CCOC(=O)N1C(=O)C[C@](Sc2ccc(OC)cc2)(C(=O)N2CCCC2)[C@H]1c1ccc(OC)cc1,-1.6,·,55.9*,·,·,13.2,40.0*
Cc1ccc(N2C(=O)CC(Sc3cccs3)C2=O)cc1 (stereo not given),-0.1,14.7,66.0*,1.9,-7.8,3.6,51.4*
O/N=C1\CCC\C1=C/c1ccco1,2.7,-1.0,2.4,8.0,3.0,5.1,·
CN(C)CCN(C(=O)c1ccc2c(c1)OCCO2)c1nc2ccc(Cl)cc2s1,2.9,0.0,2.3,-0.3,-0.5,-1.3,·
CC(C)C(=O)N=C1NC(=O)CS1,2.6,2.8,55.3*,4.5,2.1,10.9,35.4*
COc1ccccc1NC(=S)NCc1ccc2c(c1)OCO2,2.6,2.2,-0.8,-0.8,5.1,-3.7,·
CC(=O)Nc1ccc(S(=O)(=O)NCC(=O)NNC(=O)c2csc(N3CCOCC3)n2)cc1,-3.2,6.1,52.3*,7.7,-4.7,0.3,13.8
O=C(NC1CC1c1ccccc1)N1CCC(c2nc3ccc(Cl)cc3[nH]2)CC1 (stereo not given),-10.8,·,2.0,·,·,-2.3,·
O=C(CSc1nc2ccccc2s1)Nc1cc(C(=O)O)cc(C(=O)O)c1,-0.3,1.4,42.5*,0.0,-5.9,-7.2,57.9*
OCCn1c(-c2ccc3c(c2)OCO3)csc1=Nc1ccccc1,-2.1,4.8,31.9*,2.5,-0.2,7.6,1.2
Nc1c(C(=O)Nc2ccccc2)sc2nc(-c3cccnc3)ccc12,-3.8,-4.1,39.6*,·,1.9,5.0,2.2
